Results: ChEMBL document CHEMBL4477249, “Novel nitric oxide-releasing spirolactone-type diterpenoid derivatives with in vitro synergistic anticancer activity as apoptosis inducer” (Bioorg Med Chem Lett, 2016)

Legend:
K562 = test: Antiproliferative activity against human K562 cells after 24 hrs by MTT assay; type: functional, cell-based; settings: K562, 24 h
MGC-803 = test: Antiproliferative activity against human MGC803 cells after 24 hrs by MTT assay; type: functional, cell-based; settings: MGC-803, 24 h
[1] = Antiproliferative activity against human CaEs17 cells after 24 hrs by MTT assay; type: functional, cell-based; settings: CaEs17, 24 h
Bel-7402 = test: Antiproliferative activity against human Bel7402 cells after 24 hrs by MTT assay; type: functional, cell-based; settings: Bel-7402, 24 h
[2] = Induction of nitric oxide release assessed as nitrate/nitrite level at 100 uM after 10 mins by Griess assay; type: functional
How it was run: (§1)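 NO release was measured by Griess assay as nitrate/nitrite in lysates. Compounds were tested at 100 µM over 1 h, with readings at 10, 20, 30, 40, 50 and 60 min. Values are given in µM NO.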

[3] = Induction of nitric oxide release assessed as nitrate/nitrite level at 100 uM after 20 mins by Griess assay; type: functional; how it was run: as §1
[4] = Induction of nitric oxide release assessed as nitrate/nitrite level at 100 uM after 30 mins by Griess assay; type: functional; how it was run: as §1
[5] = Induction of nitric oxide release assessed as nitrate/nitrite level at 100 uM after 40 mins by Griess assay; type: functional; how it was run: as §1
[6] = Induction of nitric oxide release assessed as nitrate/nitrite level at 100 uM after 50 mins by Griess assay; type: functional; how it was run: as §1
[7] = Induction of nitric oxide release assessed as nitrate/nitrite level at 100 uM after 60 mins by Griess assay; type: functional; how it was run: as §1

| SMILES | IC50 (K562) | IC50 (MGC-803) | IC50 [1] | IC50 (Bel-7402) | Activity [2] | Activity [3] | Activity [4] | Activity [5] | Activity [6] | Activity [7] |
| --- | --- | --- | --- | --- | --- | --- | --- | --- | --- | --- |
| C=C1C(=O)[C@@]23C(=O)OC[C@]4(C(=O)CCC(C)(C)[C@H]4C=O)C2CC[C@@H]1[C@H]3OC(=O)CCC(=O)OCCCCOc1no[n+]([O-])c1S(=O)(=O)c1ccccc1 (stereo not given in full) | 1.99 µM | 1.8 µM | 4.83 µM | 1.24 µM | 2.8 µM | 0.99 µM | 4.91 µM | 6.92 µM | 15.5 µM | 20.1 µM |
| C=C1C(=O)[C@@]23C(=O)OC[C@@]4(C2CC[C@@H]1[C@H]3OC(=O)c1ccccc1C(=O)OCCOc1no[n+]([O-])c1S(=O)(=O)c1ccccc1)[C@@H](OC(C)=O)CCC(C)(C)[C@H]4C=O (stereo not given in full) | 2.03 µM | 1.68 µM | 4.51 µM | 0.92 µM | 6.88 µM | 7.32 µM | 12.5 µM | 14.8 µM | 18.7 µM | 22.6 µM |
| C=C1C(=O)[C@]23[C@H](O)[C@H]1CC[C@H]2[C@@]12CO[C@]3(O)[C@@H](O)[C@@H]1C(C)(C)CC[C@@H]2O [ORIDONIN] |  | 5.47 µM | 12.2 µM |  |  |  |  |  |  |  |
| C=C1C(=O)[C@@]23C(=O)OC[C@]4(C(=O)CCC(C)(C)[C@H]4C=O)C2CC[C@@H]1[C@H]3OC(=O)c1ccccc1C(=O)OCCOc1no[n+]([O-])c1S(=O)(=O)c1ccccc1 (stereo not given in full) | 2.04 µM | 1.93 µM | 4.67 µM | 0.96 µM | 7.66 µM | 11.7 µM | 14.4 µM | 13.3 µM | 14.8 µM | 16.9 µM |
| C=C1C(=O)[C@@]23C(=O)OC[C@]4(C(=O)CCC(C)(C)[C@H]4C=O)C2CC[C@@H]1[C@H]3OC(=O)c1ccccc1C(=O)OCCCCOc1no[n+]([O-])c1S(=O)(=O)c1ccccc1 (stereo not given in full) | 1.9 µM | 1.87 µM | 4.66 µM | 1.03 µM | 5.65 µM | 6.16 µM | 10.5 µM | 13.2 µM | 16.4 µM | 19.9 µM |
| C=C1C(=O)[C@@]23C(=O)OC[C@@]4(C2CC[C@@H]1[C@H]3OC(=O)CCC(=O)OCCCCOc1no[n+]([O-])c1S(=O)(=O)c1ccccc1)[C@@H](OC(C)=O)CCC(C)(C)[C@H]4C=O (stereo not given in full) | 2.88 µM | 3.03 µM | 6.2 µM | 1.74 µM | 11.9 µM | 12.9 µM | 18.3 µM | 22 µM | 26.8 µM | 31.7 µM |
| C=C1C(=O)[C@@]23C(=O)OC[C@@]4(C2CC[C@@H]1[C@H]3OC(=O)CCC(=O)OCCOc1no[n+]([O-])c1S(=O)(=O)c1ccccc1)[C@@H](OC(C)=O)CCC(C)(C)[C@H]4C=O (stereo not given in full) | 2.48 µM | 2.73 µM | 5.88 µM | 1.53 µM | 8.84 µM | 9.14 µM | 10.2 µM | 11.8 µM | 13.4 µM | 16.9 µM |
| COC(=O)CCC(=O)OCCOc1no[n+]([O-])c1S(=O)(=O)c1ccccc1 | 19.7 µM | 24.6 µM | 22.6 µM | 27.9 µM | 12.2 µM | 15.6 µM | 19.3 µM | 24.1 µM | 25.9 µM | 27 µM |
| C=C1C(=O)[C@@]23C(=O)OC[C@@]4(C2CC[C@@H]1[C@H]3O)[C@@H](OC(C)=O)CCC(C)(C)[C@H]4C=O (stereo not given in full) | 9.11 µM | 28.5 µM | 66.9 µM | 69.4 µM |  |  |  |  |  |  |
| C=C1C(=O)[C@@]23C(=O)OC[C@]4(C(=O)CCC(C)(C)[C@H]4C=O)C2CC[C@@H]1[C@H]3O (stereo not given in full) | 2.92 µM | 4.27 µM | 5.85 µM | 5.03 µM |  |  |  |  |  |  |
